This note sets out measurements from the RNAGym collection of RNA variant scans (doi:10.1101/gad.245936.114).

Variants at the floor of the assay were thinned out. Bounds are passed on as bounds.

The chains are these.
B1: tRNA (parent)
chain: CUCUCGGUAGCCAAGUUGGUUUAAGGCGCAAGACUUUAAUUUAUCACUACGAAAUCUUGAGAUCGGGCGUUCGACUCGCCCCCGGGAGAUUUUUUCCUCGAGCAA

This series covers variants of B1. Briefly: nonsense suppression (GFP-seq) (ratio to wild type); higher = more function; SUP4oc tRNA, yeast GFP reporter sort-seq. Put shortly: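 Nonsense suppression (GFPSEQ) is the median GFP/RFP ratio of each sorting bin, weighted by the variant's estimated share of cells in that bin and expressed relative to the unmutated parent tRNA. Yeast strains carried genome-integrated variants of an ochre-suppressor tRNA from a library with ~3% random mutations, plus a galactose-driven GFP ochre reporter and RFP, and were grown in raffinose/galactose medium containing 80 mg/L adenine. Cells were sorted into GFP/RFP bins, each bin was Illumina-sequenced (phred ≥30), and variants were kept only with ≥100 reads and ≥30 cells.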
As to CUCGCGGUAGCCAAGUCGGUUUAAGGCGCAAGACUUUAAUUUAUCACUACGAAAUCUUGAGAUCGGGCGUUCGACUCGCCCCCGGGAGAUUUUUUCCUCGAGCAA [U4G U17C], the nonsense suppression was determined as 0.45.

With CUCUAGGUAGCCCAGUUGGUUUAAGGCGCAAGACUUUAAUUUAUCACUACGAAAUCUAGAGAUCGGGCGUUCGACUCGCCACCGGGAGAUUUUUUCCUCGAGCAA [C5A A13C U58A C81A], the nonsense suppression was no more than 0.026.

In the case of CUCUAGGUCGCCAAGUUGGUUUAGGGCGCAAGACUUUAAUUUAUCACUACGAAAUCUUGAGAUCGGGCGUUCGACUCGCCCCCGAGAGAUUUUUUCCUCGAGCAA [C5A A9C A24G G85A], the nonsense suppression was no more than 0.026.

Consider CUCGCGGUAGCCAAGUUGGUUUAAGGCGCAAGACUUUAAUUUAUCACUACGAAAUCUUGAGAUCGGGCGUUCGACUCGCCUCCGGGAGAUUUUUUCCUCGAGCAA [U4G C81U], for which the nonsense suppression was found to be 0.161.

Consider CUCUAGGUAGCCAAGUUGGUUUAAGGCGCAAGACUUUAAUUUAUCACUACGAAAUCUUGAGAUAGGGCGUUCGACUAGCCCCCGGGAGAUUUUUUCCUCGAGCAA [C5A C64A C77A], for which the nonsense suppression is no more than 0.026.

Turning to CUCGCGGUAGCCAAGUUCGUUUAAGGCACAAGACUUUAAUUUAUCACUACGAAAUCUUGAGAUCGGGCGUUCGGCUCGCCCCCGGGAGAUUUUUUCCUCGAGCAA [U4G G18C G28A A74G], the nonsense suppression is no more than 0.026.

Consider CUCGCGGUAGCCAAGCUGGUUUAAGGCGCAAGACUUUAAUUUAUCACUACGAAAUCUUGAGAUCGGGCGUUCGACUCGCCCCCGGGAGAUUUUUUCCUCGAGCAA [U4G U16C], for which the nonsense suppression is 0.882.

Regarding CUCGCGGUAGCCAAGUUGGAUUAAGGCGCAAGACUUUAAUUUAUCACUACGAAAUCUUGAGAUCGGGCGUUCGACUCGCCCCCGGGAGAUUUUUUCCUCGAGCAA [U4G U20A], the nonsense suppression was found to be 0.0644.

With CUCGCGGUAGCCAAGUUGGGUUAAGGCGCAAGACUUUAAUUUAUCACUACGAAAUCUUGAGAUCGGGCGUUCGACUCGCCCCCGGGAGAUUUUUUCCUCGAGCAA [U4G U20G], the nonsense suppression came to 0.834.

Consider CUCUAGGUAGCCAAGUUGGUUUAUGGCGCAAGACUUUAAUUUAUCACUACGAAAUCUUGAGAUCGAGCGUUCGACUCGCCCCCGGGAGAUUUUUUCCUCGAGCAA [C5A A24U G66A], for which the nonsense suppression is no more than 0.026.

In the case of CUCUAGGUAGCCAAGUUGGUUUAAGGCGCAAGACUUUAAUUUAUCACUACGAAAUCUUGGGAUCGGGCGUUCGACUCGCCCCCGGGAGAUUUUUUCCUCGAGCAA [C5A A60G], the nonsense suppression is 0.0265.

With CUCUAGGUAGCCAAGUUGGUUUAAGGCGCAAGACUUUAAUUUAUCACUACGAAAUCUUGCGAUCGGGCGUUCGACUCGCCCCCGGGAGAUUUUUUCCUCGAGCAA [C5A A60C], the nonsense suppression worked out at 0.0331.

Take CUCGCGGUAGCCAAGUUGGUUUAAGGCGCAAGACUUUAAUUUAUCACUACGAAAUCUUGAGAUCGGGCGUUCGACUCUCCCCCGGGAGAUUUUUUCCUCGAGCAA [U4G G78U]: the nonsense suppression was determined as 0.0997.

Turning to CUCUAGGUAGCCAAGUUGGUUUAAGGCGCAAGACUUUAAUUUAUCACUACGAAAUCUUGACAUCGGGCGUUCGACUCGCCCCCGGGAGAUUUUUUCCUCGAGCAA [C5A G61C], the nonsense suppression was found to be 0.0329.

As to CUCGCGGUAGCCAAGUUCGUUUAGGGCGCAAGACUUUAAUUUAUCACUACGAAAUCUUGACAUCGGGCGUUCGACUCGCCACCGGGAGAUUUUUUCCUCGAGCAA [U4G G18C A24G G61C C81A], the nonsense suppression came out at 0.057.

CUCUAGGUAGCCAAGUUGGUUUCAGGCGCAGGACUUUAAUUUAUCACUACGAAAUCUUGAAAUCGGGCGUUCGACUCGCCCCCGGGAGAUUUUUUCCUCGAGCAA [C5A A23C A31G G61A]: the nonsense suppression was no more than 0.026.

Regarding CUCGCUGUAGCCAAGUUGGUCUAAGGCGCAAGACUUUAAUUUAUCACUACGAAACCUUGAGAUCGGGCGUUCGACUCGGCCCCGGGAGAUUUUUUCCUCGAGCAA [U4G G6U U21C U55C C79G], the nonsense suppression was no more than 0.026.

For the variant CUCGCGGUAGCCAAGUUGGUUUAAGGCGCAAGACUUUAAUUUAUCACUACGAAAUCUUGAAAUCGGGCGUUCGACUCGCCCCCGGGAGAUUUUUUCCUCGAGCAA [U4G G61A], the nonsense suppression was found to be 0.189.

As to CUCGCGGUAGCCAAGUUGGUUUAAGGCGCAAGACUUUAAUUUAUCACUACGAAAUCUUGAUAUCGGGCGUUCGACUCGCCCCCGGGAGAUUUUUUCCUCGAGCAA [U4G G61U], the nonsense suppression was 0.804.

With CUCGCGGUAGCCAAGUUGGUUUAAGGCGCAAGACUUUAAUUUAUCACUACGAAAUCUUGAGAUCGGGCGUUCUACUCGCCCCCGGGAGAUUUUUUCCUCGAGCAA [U4G G73U], the nonsense suppression was found to be 0.0898.

On to CUCGCGGUAGCCAAGUUGGUUUAAGGCGCAAGACUUUAAUUUAUCACUACGAAAUCUUGAGAUCGGGCGUUCCACUCGCCCCCGGGAGAUUUUUUCCUCGAGCAA [U4G G73C], for which the nonsense suppression came out at 0.0291.

With CUCUAGUUAGCCAAGUUGGGUUAAGGCGCAAGACUUUAAUUUAUCACUACGAAAUCUUGAGAUCGGGCGUUCGUCUCGCCCCCGGGAGAUUUUUUCCUCGAGCAA [C5A G7U U20G A74U], the nonsense suppression was no more than 0.026.

For the variant CUCUAGGUAGCCAAGUUGCUUUAAGGCGCAAGACUUUAAUUUAUCACUACGAAAUCUUGAGGUCGGGCGUUCGACUCGCCCCCGGGAGAUUUUUUCCUCGAGCAA [C5A G19C A62G], the nonsense suppression was no more than 0.026.

For the variant CUCUAGGUAGCCAAGUUGGUUUAAGGGGCAAGACUUUAAUUUAUCACUACGAAAUCUUGAGAUCGGGCGUUCAACUCGCCCCCGGGAGAUUUUUUCCUCGAGCAA [C5A C27G G73A], the nonsense suppression is no more than 0.026.

For CUCUAGGUAGCCAAGUUGGUUUAAGGCGCUAGACUUUAAUUUAUCACUACGAAAUCUUGAGAUCGGGAGUUCGACUCGCCCCCGGGAGAUUUUUUCCUCGAGCAA [C5A A30U C68A], the nonsense suppression was no more than 0.026.

Regarding CUCGCGGUAGCCAAGUUGGUUUAAGGCGCAAGACUUUAAUUUAUCACUACGAAAUCUUGAGAACGGGCGUUCGACUCGCCCCCGGGAGAUUUUUUCCUCGAGCAA [U4G U63A], the nonsense suppression was 0.199.

In the case of CUCUAGGUAGCCAAAUUGGUUUAAGGCGCAAGGCUUUAAUUUAUCACUACGAAAUCUUGAGAUCGGGCGUUCGACUCGCCCCCGGGAGAUUUUUUCCUCGAGCAA [C5A G15A A33G], the nonsense suppression is no more than 0.026.
